Compound activity from PubChem.
Hits are enriched below; roughly 3.5% of the tested compounds scored in any of these assays.
MrgX1 antag: antagonists of human MrgX1 receptor, primary screen, HEK293 cells, Fluo-4 calcium flux. B-score at 10 µM. 310,000 tested, 1.3% active. BAM8-22 antagonism; hits give low values;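 active means calcium-response B-score plate-corrected more than 3 library SD below zero, starting fluorescence within 5 deviations, no agonist response on first addition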;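 further: peak minus trough fluorescence over baseline after final BAM8-22 challenge near maximal dose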
Target sequence (Q96LB2 whole entry, looked up): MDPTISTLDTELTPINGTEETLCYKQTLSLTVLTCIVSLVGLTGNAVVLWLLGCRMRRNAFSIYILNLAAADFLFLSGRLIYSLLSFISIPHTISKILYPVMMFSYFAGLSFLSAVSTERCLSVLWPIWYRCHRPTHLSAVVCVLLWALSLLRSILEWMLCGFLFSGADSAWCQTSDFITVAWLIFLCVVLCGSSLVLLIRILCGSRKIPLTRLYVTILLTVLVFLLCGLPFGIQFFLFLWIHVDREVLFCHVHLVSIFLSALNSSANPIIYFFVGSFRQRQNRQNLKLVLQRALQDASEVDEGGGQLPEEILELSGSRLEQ
RGS4 inh: RGS4 inhibitors, primary screen, cell-based, HEK293 M3R inducible RGS4, calcium flux; Regulator of G-protein signaling 4 (Homo sapiens), P49798; Fluo-4 calcium flux; hits give high values; triggered by carbachol at its EC20; AID 463165, 2010; 310,000 tested, 0.45% active; B-score at 10 µM;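 active means B-score, a plate-corrected calcium signal, over three deviations above library mean, with baseline fluorescence within five deviations of library mean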;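 further: RGS4 expression induced by doxycycline in cells with stable M3 receptor; B-score is computed from the integrated fluorescence ratio over baseline after carbachol; higher B-score means a larger calcium signal and so more RGS4 inhibition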
Target sequence (P49798 whole entry, looked up): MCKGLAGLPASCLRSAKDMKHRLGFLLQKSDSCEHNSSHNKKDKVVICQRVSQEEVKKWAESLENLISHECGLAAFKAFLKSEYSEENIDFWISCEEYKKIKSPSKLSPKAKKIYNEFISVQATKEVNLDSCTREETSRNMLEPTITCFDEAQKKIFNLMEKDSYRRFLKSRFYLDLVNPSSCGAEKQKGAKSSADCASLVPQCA
MrgX1 PAM: positive allosteric modulators of MrgX1, primary screen, HEK293 cells, Fluo-4 calcium flux; FDSS; hits give high values; 310,000 tested, 0.63% active; Mas-related G-protein coupled receptor member X1 (Homo sapiens), Q96LB2; B-score at 10 µM;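 active means plate-corrected calcium response at least 3 library SD above typical, normal starting fluorescence, not activating the receptor alone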;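 further: compound read alongside a low EC10 to EC30 dose of BAM8-22 agonist; peak minus trough fluorescence over baseline measured at the second addition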
MrgX1 ag: agonists of human MrgX1 receptor, primary screen, HEK293 cells, Fluo-4 calcium flux; Fluo-4 calcium fluorescence, agonist mode; hits give high values; B-score at 10 µM; AID 588627, 2011; Mas-related G-protein coupled receptor member X1 (Homo sapiens), Q96LB2; 310,000 tested, 0.44% active;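 active means calcium response B-score plate-corrected fluorescence ratio at least 3 library SD, with starting fluorescence B-score inside 5 SD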
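Material: HEK293 cells stably expressing human MrgX1 receptor | Quantity: 15,000 cells per well | Times: Cells plated overnight, dye loaded 0.5 h 37 °C, 0.5 h room temperature | Measured by: Kinetic Fluo-4 NW fluorescence of intracellular calcium | Control set: Positive and negative controls per plate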
RGS4 pot: RGS4 potentiators or activators, primary screen, cell-based, HEK293 M3R inducible RGS4, calcium flux. 310,000 tested, 0.92% active. carbachol calcium flux Fluo4; hits give low values. B-score at 10 µM;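 active means B-score of the integrated calcium signal more than 4 SD below the library mean, with starting fluorescence not abnormally high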;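 further: negative B-score means reduced calcium response which marks RGS4 activation or potentiation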
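Reagent: ECmax carbachol challenge; Test system: M3R-expressing HEK293 line, RGS4 induced by doxycycline; Schedule: overnight RGS4 induction, 30 min dye load 37 °C, 20 min compound RT; Detection: calcium dye Fluo4 fluorescence; Read-out: Agonist-evoked peak-minus-minimum fluorescence over baseline, integrated ratio, B score.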
MrgX1 ant reconf: MrgX1 receptor antagonists, duplicate retest, confirmation, HEK293 cells, Fluo-4 calcium flux | shares compounds with MrgX1 antag | BAM8-22 calcium flux; hits give low values | remaining BAM8-22 calcium response % of control (hits give low values), % at 10 µM | 2,300 tested, 19% active;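 active means remaining agonist calcium response no higher than 100% minus 3 SD of agonist-only control wells, with starting fluorescence near control levels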;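 further: agonist BAM8-22 given at a near maximal EC90 to ECmax level; peak minus minimum fluorescence divided by baseline after agonist addition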
HEK293 Ca flux: nonspecific calcium signal in parental HEK293, confirmation, counter-screen for MrgX1 antagonist project, parental HEK293 cells, Fluo-4 calcium flux; shares compounds with MrgX1 antag; Fluo-4 calcium fluorescence, FDSS; fluorescence ratio F(max-min)/F0 at 10 µM; 4,000 tested, 2% active;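 active means duplicate-averaged calcium fluorescence ratio at least three times the standard deviation of buffer wells, a nonspecific response in parental cells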
HEK293 Ca counter: calcium response in parental HEK293 cells, primary screen, counter-screen for MrgX1 allosteric activator project, cell-based, Fluo-4 calcium flux, duplicate; shares compounds with MrgX1 antag; Fluo-4 fluorescence ratio; hits give high values; 4,000 tested, 0.4% active; AID 624114, 2012; fluorescence ratio F(max-min)/F0 at 10 µM;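 active means calcium fluorescence ratio, averaged over duplicates, at least 3 SD of the buffer-well ratio, meaning a nonspecific response in receptor-free cells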;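 further: untransfected parental HEK293 lacking MrgX1 used as counterscreen for MrgX1 allosteric activators; fluorescence change taken during the second addition on a kinetic imager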
HEK293 Ca cntr2: calcium response in parental HEK293 cells, primary screen, counter-screen for MrgX1 agonist project, cell-based, Fluo-4 calcium flux, duplicate, agonist mode; shares compounds with MrgX1 antag; fluorescence ratio F(max-min)/F0 at 10 µM; 4,000 tested, 8.7% active; Fluo-4 calcium fluorescence (FDSS); hits give high values;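 active means calcium fluorescence ratio at least three times the spread of buffer wells, meaning a non-specific response in parental cells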
* marks the source's active call; other numbers are inactive results; i = inactive; / = no result shown.

SMILES	MrgX1 antag	RGS4 inh	MrgX1 PAM	MrgX1 ag	RGS4 pot	MrgX1 ant reconf	HEK293 Ca flux	HEK293 Ca counter	HEK293 Ca cntr2
COc1ccccc1/C=C/c1onc(C)c1S(=O)(=O)N1CCC(C(=O)NC(C)C)CC1	-5.48*	i	i	i	i	i	i	i	i
Cc1cc(C)cc(NC(=O)C2CCN(S(=O)(=O)c3ccc4[nH]c(=O)ccc4c3)CC2)c1	-6.36*	i	i	i	i	i	i	i	i
CC1CCc2c(sc(NC(=O)C3CCCO3)c2C#N)C1 (centres undefined)	i	i	i	i	i	/	/	/	/
O=C(c1ccco1)N1CCN(Cc2nc3ccccc3c(=O)n2-c2ccc(F)cc2)CC1	i	i	i	i	i	/	/	/	/
Cc1nnc(NC(=O)c2ccc(C)c(S(=O)(=O)N3CCOCC3)c2)s1	i	i	i	i	i	/	/	/	/
Cc1ccc(N2CCC(N3CCN(C)C(CCO)C3)CC2)cc1 (centres undefined)	-4.95*	i	i	i	i	i	i	i	i
CCOC(=O)c1sc2nc(C)nc(NCc3ccc(F)cc3)c2c1C	i	i	i	i	i	/	/	/	/
COc1ccc(NC(=O)N2CCCC2C(=O)NCc2ccc(F)cc2)cc1 (centres undefined)	-12.6*	i	i	i	i	i	i	i	i
CCN(C(=O)CSc1ccc2ccccc2c1)C1CCS(=O)(=O)C1 (centres undefined)	-4.6*	i	i	i	i	i	i	i	i
CC(=O)NC1C(=O)N(CCN2CCOCC2)c2ccc(Cl)cc21 (centres undefined)	-8.71*	i	i	i	i	i	i	i	i
COc1cc(/C=C2\C(=O)NN(c3ccccc3)C2=O)cc([N+](=O)[O-])c1O	i	i	i	i	i	/	/	/	/
O=C(COc1ncnc2sccc12)NC1CCCc2ccccc21 (centres undefined)	-7.44*	i	i	i	i	79.6%*	i	i	i
N#CC(c1ccccc1)N(CCCCl)C(=O)c1ccc(Br)cc1 (centres undefined)	i	i	i	i	i	/	/	/	/
CCCn1nc2cc(C(=O)NCc3ccc(OC)cc3)ccc2c1OCC	-5.02*	i	i	i	i	i	i	i	i
C/C(N)=C(/C#N)C(=O)COC(=O)c1cc2c(s1)CCCC2	i	i	i	i	i	/	/	/	/
CC1(C)CC(=O)c2sc(NC(=O)c3ccco3)nc2C1	i	i	i	i	i	/	/	/	/
O=C1CC(c2ccc(Cl)cc2)c2c(O)cc(O)cc2O1 (centres undefined)	i	i	i	i	i	/	/	/	/
COC(=O)c1ccc(C2C(C(=O)c3cc4ccccc4o3)=C(O)C(=O)N2c2cc(C)on2)cc1 (centres undefined)	-5.2*	i	i	i	i	82.1%*	i	i	i
O=C(CCCOc1ccc(Cl)cc1Cl)NCC1CCCO1 (centres undefined)	i	i	i	i	i	/	/	/	/
